Data set [1] relates to Mus musculus. The data set can be described thus: Anticonvulsant activity in CF-1 mouse model of subcutaneous pentylenetetrazole-induced seizure assessed as reduction in convulsions at 100 mg/kg, ip measured at 0.5 hrs post dose. It is filed as functional, organism-based. In a few lines:
(§1)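 Mice dosed i.p., then given pentylenetetrazole 85 mg/kg in 0.9% NaCl s.c. into the posterior midline of the neck. Seizures watched for at least 30 min. Scored as protected / tested at 0.5 and 4 h.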

Data set [2] is described as follows: Intrinsic clearance in rat liver microsomes at 20 uM preincubated for 15 mins followed by NADPH generating system addition and measured after 5 to 60 mins by LC-MS/MS analysis. The following applies: read-out: CLH. It is filed as ADME, Microsome. In a few lines: (§2)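 Test compound at 20 µM preincubated 15 min with male rat liver microsomes (0.4 mg ml⁻¹) in 100 mM potassium phosphate, pH 7.4. Started with NADP⁺ (3.4 mM), glucose 6-phosphate (7.7 mM) and G6PDH (0.6 U ml⁻¹). Run 5–60 min at 37 °C in duplicate, stopped with cold perchloric acid plus internal standard, supernatant analysed by LC-MS/MS. Half-life and Cl_int derived by literature methods.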
For orientation: Microsomes from liver hold many membrane-bound enzymes, among them those of drug oxidation.

The test system of data set [3] is Salmonella typhimurium. The data set can be described thus: Antimutagenic activity against Salmonella typhimurium TA1535 assessed as inhibition of NaN3-induced mutation at 250 ug/plate preincubated for 30 mins followed by top agar addition and measured after 48 hrs in presence of liver S9 fraction by Ames test relative to control. The format is organism-based. The following applies: salmonella enterica subsp. enterica serovar typhimurium, s9, 48 h. (In general: The Ames test detects mutagens through reverse mutation in bacteria.)

For data set [4], the system named is Salmonella typhimurium. In words: Antimutagenic activity against Salmonella typhimurium TA100 assessed as inhibition of NaN3-induced mutation at 100 ug/plate preincubated for 30 mins followed by top agar addition and measured after 48 hrs in presence of liver S9 fraction by Ames test relative to control. The format is organism-based. Conditions: salmonella enterica subsp. enterica serovar typhimurium, s9, 48 h.

Data set [5] in a line: Neurotoxicity in Sprague-Dawley rat at 100 mg/kg, ip measured after 1 hr by rotarod test. It is filed as toxicity, organism-based. The following applies: in vivo. A digest of the protocol:
(§3)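 Rat neurotoxicity after i.p. or p.o. dosing was scored as animals impaired / animals tested at each time point. For p.o. dosing, TD50 was obtained by probit analysis.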
(Falling from the rotarod earlier than controls is read as motor impairment.)

The nature of data set [6]: Mutagenicity in Salmonella typhimurium TA1535 assessed as mutagenicity index at 50 to 500 ug/plate preincubated for 30 mins followed by top agar addition and measured after 48 hrs in absence of liver S9 fraction by Ames test. The following applies: salmonella enterica subsp. enterica serovar typhimurium, s9, 48 h. The format is toxicity. A digest of the protocol:
(§4)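 Ames plate incorporation in S. typhimurium TA100 or TA1535, with or without S9. Overnight culture, compound in DMSO (50–500 µg per plate) and buffer or S9 mix preincubated 30 min at 37 °C, then top agar on glucose minimal agar. Incubated 48 h at 37 °C, revertants counted in triplicate. Vehicle negative control; NaN3 (−S9) and 2AA (+S9) positive controls. MI = revertants with compound / negative-control revertants; MI ≥ 2 with dose-response counts as positive.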

Data set [7] in a line: Neurotoxicity in CF-1 mouse at 30 mg/kg, ip measured after 0.5 hrs by rotarod test. The format is toxicity, organism-based. The following applies: in vivo. A digest of the protocol: (§5)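 Mice dosed i.p. were placed on a 1 in. knurled rod turning at 6 rpm. Toxicity was scored as failure to keep balance for at least 1 min, i.e. falling off three or more times. Results are reported as animals showing toxicity / animals tested at each time point.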

Data set [8] in a line: Half life in rat liver microsomes at 20 uM preincubated for 15 mins followed by NADPH generating system addition and measured by LC-MS/MS analysis. It is filed as ADME, Microsome. In a few lines:
as §2

For data set [9], the system named is Mus musculus. The data set can be described thus: Anticonvulsant activity in CF-1 mouse model of maximal electroshock-induced seizure assessed as suppression of tonic hind limb extension at 300 mg/kg, ip measured at 0.5 hrs post dose. The format is functional, organism-based. A digest of the protocol:
(§6)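 Mice dosed i.p. and given maximal electroshock at 50 mA. Read-out is protection, reported as number protected / number tested at 0.25, 0.5, 1 and 4 h after dosing.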

The subject of data set [10] is Mus musculus. The data set can be described thus: Anticonvulsant activity in CF-1 mouse model of maximal electroshock-induced seizure assessed as suppression of tonic hind limb extension at 100 mg/kg, ip measured at 1 hr post dose. The format is functional, organism-based. A digest of the protocol:
as §6

Data set [11] in a line: Neurotoxicity in Sprague-Dawley rat at 30 mg/kg, po measured after 0.5 hrs by rotarod test. It is filed as toxicity, organism-based. The following applies: in vivo. A digest of the protocol:
as §3

Data set [12] can be described thus: Mutagenicity in Salmonella typhimurium TA100 assessed as mutagenicity index at 50 to 500 ug/plate preincubated for 30 mins followed by top agar addition and measured after 48 hrs in presence of liver S9 fraction by Ames test. It is filed as toxicity, subcellular. Conditions: salmonella enterica subsp. enterica serovar typhimurium, s9, 48 h. In a few lines: as §4

Data set [13] deals with Salmonella typhimurium. The data set can be described thus: Antimutagenic activity against Salmonella typhimurium TA1535 assessed as inhibition of NaN3-induced mutation at 50 ug/plate preincubated for 30 mins followed by top agar addition and measured after 48 hrs in presence of liver S9 fraction by Ames test relative to control. It is filed as organism-based. Conditions: salmonella enterica subsp. enterica serovar typhimurium, s9, 48 h.

The subject of data set [14] is Mus musculus. The data set can be described thus: Anticonvulsant activity in CF-1 mouse model of subcutaneous pentylenetetrazole-induced seizure assessed as reduction in convulsions at 30 mg/kg, ip measured at 4 hrs post dose. The format is functional, organism-based. A digest of the protocol:
as §1

Data set [15] relates to Rattus norvegicus. In words: Anticonvulsant activity in Sprague-Dawley rat model of maximal electroshock-induced seizure assessed as suppression of tonic hind limb extension at 30 mg/kg, po measured at 0.5 hrs post dose. The format is functional, organism-based. In a few lines:
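Rats given 30 mg/kg p.o. and tested by maximal electroshock at 150 mA. Scored as number protected / number tested (4 per group) at 0.25, 0.5, 1, 2 and 4 h after dosing.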

Data set [16] deals with Rattus norvegicus. In words: Anticonvulsant activity in hippocampal kindling Sprague-Dawley rat model assessed as after discharge time at 50 mg/kg, ip administered as single dose measured after 45 mins. It is filed as functional. In a few lines:
(§7)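 Rats implanted with a hippocampal electrode and kindled with suprathreshold trains (200 µA, 10 s, 50 Hz) every 30 min for 6 h on alternate days until fully kindled. One week later they received a single i.p. dose. Seizure score (Racine scale) and afterdischarge duration were recorded at 0–135 min and compared with the control stimulus given 15 min before dosing; each animal served as its own control. Values are mean ± SEM.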

The test system of data set [17] is Rattus norvegicus. The data set can be described thus: Anticonvulsant activity in hippocampal kindling Sprague-Dawley rat model assessed as after discharge time at 50 mg/kg, ip administered as single dose measured after 135 mins. It is filed as functional. In a few lines: as §7
Data set [18] is described as follows: Neurotoxicity in Sprague-Dawley rat at 100 mg/kg, ip measured after 4 hrs by rotarod test. The format is toxicity, organism-based. The following applies: in vivo. A digest of the protocol: as §3
For data set [19], the system named is Rattus norvegicus. The data set can be described thus: Anticonvulsant activity in po dosed Sprague-Dawley rat model of maximal electroshock-induced seizure assessed as time required for suppression of tonic hind limb extension. The format is functional. In a few lines:
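Rats dosed p.o. and tested by MES at 150 mA. ED50 derived by probit analysis from quantitative dose groups, run at the time of peak effect (hours).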

Data set [20] is described as follows: Neurotoxicity in Sprague-Dawley rat at 50 mg/kg, ip administered as single dose measured after 0.25 hrs by rotarod test. It is filed as toxicity, organism-based. Conditions: in vivo. In a few lines: as §3
A short description of data set [21]: Neurotoxicity in Sprague-Dawley rat at 100 mg/kg, ip measured after 2 hrs by rotarod test. It is filed as toxicity, organism-based. The following applies: in vivo, 2 h. A digest of the protocol: as §3
For data set [22], the system named is Rattus norvegicus. In words: Anticonvulsant activity in hippocampal kindling Sprague-Dawley rat model assessed as after discharge time at 100 mg/kg, ip administered as single dose measured immediately. It is filed as functional. A digest of the protocol: as §7
Data set [23] is described as follows: Neurotoxicity in CF-1 mouse at 220 mg/kg, ip measured after 0.25 hrs by rotarod test. It is filed as toxicity, organism-based. The following applies: in vivo. In a few lines: as §5
A short description of data set [24]: Neurotoxicity in Sprague-Dawley rat at 30 mg/kg, ip measured after 1 hr by rotarod test. It is filed as toxicity, organism-based. The following applies: in vivo. A digest of the protocol:
as §3

Data set [25] is described as follows: Neurotoxicity in Sprague-Dawley rat at 30 mg/kg, ip measured after 2 hrs by rotarod test. It is filed as toxicity, organism-based. The following applies: in vivo. A digest of the protocol: as §3
Data set [26] in a line: Neurotoxicity in Sprague-Dawley rat at 300 mg/kg, ip measured after 0.5 hrs by rotarod test. The format is toxicity, organism-based. The following applies: in vivo. In a few lines: as §3

The source made the active and inactive calls.

From ChEMBL document CHEMBL4368872, “Synthesis and anticonvulsant activity of phenoxyacetyl derivatives of amines, including aminoalkanols and amino acids” (Medchemcomm, 2018) come the findings set out here.

A word on the half-life: it is how long it takes for the measured level to halve. The low end stands for fast loss, the high end for slow loss. As for `CCC(O)CNC(=O)COc1c(C)cccc1C` (stereo unspecified), the outcome in the data set on Mus musculus [1], with Mus musculus [10] and with Mus musculus [14] was inactive. For the same compound, the microsomal CLint at 20 µM in [2] turned out to be 57 µL/min/mg. Besides, the results for the “inhibition (INH)” value with Salmonella typhimurium [3], with Salmonella typhimurium [4] and with Salmonella typhimurium [13] were 56%, 26% and 42%, respectively. The Activity result in [5], in data set [7] and in [11] was “Non-Toxic” each time. Moreover, the Activity index in data set [6] and in [12] was 0.7 to 1.7 throughout. The same compound came in with a half-life at 20 µM in data set [8] of 0.507 h. For the same compound, the outcome in the data set on Mus musculus [9] and with Rattus norvegicus [15] was Active.

In the case of `Cc1cccc(C)c1OCC(=O)N[C@H](C)CO`, the Time was found to be 73 s in the data set on Rattus norvegicus [16], 72 s with Rattus norvegicus [17], 0.5 h with Rattus norvegicus [19] and 68 s in the data set on Rattus norvegicus [22]. Besides, the outcome in the data set with Mus musculus [1], with Mus musculus [10] and with Mus musculus [14] was inactive. For the same compound, the microsomal CLint at 20 µM in [2] was 9.5 µL/min/mg. In addition, the “inhibition (INH)” value came out at 47% in the data set with Salmonella typhimurium [3], 43% with Salmonella typhimurium [4] and 29% in the data set with Salmonella typhimurium [13]. The Activity result in data set [5], in data set [7], in data set [18], in [20], in [21] and in data set [11] was “Non-Toxic” throughout. The Activity result in [23] is reported as “Toxic”; in data set [24], “Non-Toxic”; in data set [25] it was “Non-Toxic”; in data set [26], “Toxic”. Further, the Activity index in [6] and in data set [12] was 0.7 to 1.7 each time. In [8], this compound had a half-life at 20 µM of 3.04 h. The result in the data set with Mus musculus [9] and in the data set on Rattus norvegicus [15] was Active.
